Compound activity (PubChem)
An excerpt weighted towards active compounds, which were near 3.4% of everything screened.
beta cell repl: inducers of MIN6 beta-cell proliferation, primary screen, ATP luminescence, uHTS; MIN6 cells proliferation, ATPlite luminescence, 48 h; cells starved in 0.2% serum; 100% = growth in 10% serum; proliferation, % at 10 µM; 0.29% of 330,000 active; AID 2380, 2010;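 active = compounds whose signal lies at least 3.5 SD above the mean of all wells on their plate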;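 note: 0% = DMSO-treated cells in low-serum medium and 100% = 10% serum control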
ANO1 block: TMEM16A chloride channel inhibitors, primary screen, cell-based, HTS; Anoctamin-1 (Mus musculus), Q8BHY3; HEK293 TMEM16A/YFP iodide influx fluorescence, ionomycin; normalized B-score (activity score, 25-100; higher = stronger inhibition) at 10 µM; 1.2% of 310,000 active; AID 588511, 2011;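 active = ratio plate-corrected score three or more library SD toward inhibition, starting fluorescence score within five deviations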;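 note: score derived from kinetic fluorescence span divided by baseline fluorescence per well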
HTR2A ag: mouse Htr2a agonists via beta-arrestin recruitment, primary screen, cell-based, luminescence; 5-hydroxytryptamine receptor 2A (Mus musculus), P35363; 0.66% of 360,000 active; CHO-K1 mHTR2A beta-arrestin complementation; percent of 30 µM serotonin response; activation, % at 7.6 µM;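 active = activation above a run cutoff, the mean activation of all tested compounds plus 3 SD, cut at about 14% in these data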;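 note: 0% = plate median of compound wells and 100% = 30 µM serotonin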
Target sequence (P35363 whole entry, looked up): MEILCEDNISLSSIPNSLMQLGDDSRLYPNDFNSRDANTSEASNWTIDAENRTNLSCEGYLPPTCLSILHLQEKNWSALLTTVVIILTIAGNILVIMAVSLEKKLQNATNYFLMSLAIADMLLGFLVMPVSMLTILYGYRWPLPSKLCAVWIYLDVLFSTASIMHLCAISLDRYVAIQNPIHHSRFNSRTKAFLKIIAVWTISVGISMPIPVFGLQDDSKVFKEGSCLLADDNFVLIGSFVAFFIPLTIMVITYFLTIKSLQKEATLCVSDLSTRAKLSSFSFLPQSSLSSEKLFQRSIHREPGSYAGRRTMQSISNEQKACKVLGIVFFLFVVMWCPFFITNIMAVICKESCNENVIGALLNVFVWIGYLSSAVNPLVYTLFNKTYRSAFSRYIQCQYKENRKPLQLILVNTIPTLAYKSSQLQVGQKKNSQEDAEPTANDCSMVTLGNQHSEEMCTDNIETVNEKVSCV
ANO1 activ: TMEM16A chloride channel activators or potentiators, primary screen, cell-based, HTS. Anoctamin-1 (Mus musculus), Q8BHY3. HEK293 TMEM16A/YFP-H148Q/I152L, iodide quench fluorescence; stronger effect = lower value. B-score at 10 µM. 0.3% of 340,000 active. AID 623877, 2012;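 active = fluorescence-ratio B-score plate-corrected deviation score at least 3 library SD below zero, with starting fluorescence score within 5 deviations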;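 note: channel opened by trigger with iodide after compound preincubation; score built on the fluorescence ratio of max minus min over baseline; more negative score means more quench and so TMEM16A activation or potentiation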
MC4R antagonist: MC4R antagonists of cAMP signaling, primary screen, cell-based, TR-FRET, antagonist arm of biased-ligand search; Melanocortin receptor 4 (Homo sapiens), P32245; MC4R-expressing cells, MTII-stimulated cAMP, LANCE TR-FRET; inhibition, % at 6.5 µM; 0.48% of 360,000 active; AID 540295, 2011;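 active = inhibition above its plate's cutoff, the mean of tested wells on that plate plus 3 SD, cut at about 29% in these data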;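 note: 0% = Melanotan II alone and 100% = Melanotan II plus saturating MCL0020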
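Assay system: human MC4R-expressing U2OS cells; reagent: Melanotan II stimulation of cells; dosing: 6.5 µM single dose; timing: compound 30 min, challenge 1 h, detection 1 h; signal: TR-FRET cAMP assay; replicates: one well per compound, no replicates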
MC4R ag barr: MC4R agonists recruiting beta-arrestin, primary screen, cell-based, luminescence, agonist arm of biased-ligand search; Melanocortin receptor 4 (Homo sapiens), P32245; U2OS MC4R beta-arrestin complementation; percent of melanotan II response, DMSO zero; activation, % at 8.9 µM; 0.98% of 360,000 active;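 active = activation above a per-plate cutoff, the mean activation of sample wells on that plate plus 3 SD, cut at about 8% in these data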
cAMP nonselect: nonselective cAMP signaling inhibitors, parental cells, counter-screen for MC4R biased antagonist project, cell-based, TR-FRET, U2OS, forskolin, triplicate; shares compounds with MC4R antagonist; LANCE TR-FRET; inhibition, % at 6.5 µM; 26% of 1,600 active;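 active = mean inhibition over triplicates above the low-control well mean plus 3 SD, set per campaign, cut at about 13% in these data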;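 note: signal is single emission at 671 nm which falls as cellular cAMP rises; 0% = forskolin-stimulated wells and 100% = buffer without forskolin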
MC4R cAMP antag: MC4R cAMP antagonists, retest, confirmation, cell-based, TR-FRET | 27% of 1,600 active | shares compounds with MC4R antagonist | inhibition, % at 6.5 µM | MC4R-expressing cells, MTII-stimulated cAMP | AID 602195, 2012; in the data active = inhibition above about 29%;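 note: 0% = agonist stimulated wells alone and 100% = agonist stimulated wells plus saturating reference antagonist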
* marks the source's active call; other numbers are inactive results.

CC(=O)Nc1cccc(Oc2cc(C#N)c(C#N)cc2N2CCCCCC2)c1 was read as beta cell repl -2.9, ANO1 block inactive, HTR2A ag 1.8, ANO1 activ inactive, MC4R antagonist 33.1*, MC4R ag barr -0.1, cAMP nonselect 1.6 and MC4R cAMP antag 10.3.
Screening CCOC(=O)C(=Cc1ccc(-n2ccnc2)cc1)C(=O)OCC returned beta cell repl -4.3, ANO1 block inactive, HTR2A ag -3.7, ANO1 activ inactive, MC4R antagonist 33.9*, MC4R ag barr -2.9, cAMP nonselect 9.4 and MC4R cAMP antag 24.5.
For COc1ccc(OC)c(NC(=O)COC(=O)[C@H](Cc2ccccc2)NC(=O)c2ccco2)c1 the results were beta cell repl -1.2, HTR2A ag -5.9, ANO1 activ inactive, MC4R antagonist 17.7 and MC4R ag barr 1.3.
For C[C@@H]1CCCCO[C@H](CN(C)Cc2ccccc2)[C@@H](C)CN([C@H](C)CO)C(=O)c2cc(NC(=O)c3ccccc3)ccc2O1 the results were HTR2A ag -0.8, MC4R antagonist 18.9 and MC4R ag barr -0.8.
Screening COC(=O)[C@H](CC(C)C)NC(=O)N1CCC(C)CC1 returned beta cell repl 0.0, ANO1 block inactive, HTR2A ag -4.0, ANO1 activ inactive, MC4R antagonist 33.0*, MC4R ag barr -1.0, cAMP nonselect 5.3 and MC4R cAMP antag 3.9.
For NC(=O)c1ccc(NCC2COc3ccccc3O2)c([N+](=O)[O-])c1 (centres undefined) the results were beta cell repl -2.6, ANO1 block inactive, HTR2A ag 0.2, ANO1 activ inactive, MC4R antagonist 36.1*, MC4R ag barr -0.8, cAMP nonselect -1.7 and MC4R cAMP antag -3.1.
`O=C(C[C@@H]1C/C=C\CCCC(=O)OC[C@@H]2CCCN2C1=O)NCCO` gave beta cell repl 1.1, HTR2A ag 8.8, ANO1 activ inactive, MC4R antagonist 2.1 and MC4R ag barr -2.7.
For O=C1CS/C(=N/N=C2C3CC4CC(C3)CC2C4)N1 the results were beta cell repl 1.5, ANO1 block inactive, HTR2A ag -6.0, ANO1 activ inactive, MC4R antagonist 20.3 and MC4R ag barr 3.0.
For CCCCCCNc1nc(-c2ccc(OC)cc2)c(CCC(=O)O)s1 the results were beta cell repl 0.0, ANO1 block inactive, HTR2A ag 2.1, ANO1 activ inactive, MC4R antagonist 29.5*, MC4R ag barr 1.4, cAMP nonselect -2.9 and MC4R cAMP antag -1.3.
`O=c1c(=Nc2ccccc2O)c(=O)c2ccccc12` gave beta cell repl -2.8, ANO1 block inactive, HTR2A ag -0.5, ANO1 activ inactive, MC4R antagonist 34.0*, MC4R ag barr -2.1, cAMP nonselect 4.1 and MC4R cAMP antag -0.6.
O=C(c1ccco1)N1CCN(c2ncnc3scc(-c4ccc(Cl)cc4)c23)CC1 was read as HTR2A ag 14.3, MC4R antagonist 30.5*, MC4R ag barr 4.0, cAMP nonselect -3.5 and MC4R cAMP antag 6.1.
Screening CSc1nc2ccc(NC(=O)CS(=O)(=O)c3ccccc3)cc2s1 returned HTR2A ag -4.9, MC4R antagonist 10.2 and MC4R ag barr 1.1.
Screening CCOc1ccc(NS(=O)(=O)c2cccc(C(=O)NCC3(N(C)C)CCCCC3)c2)cc1 returned beta cell repl -3.2, HTR2A ag -18.3, ANO1 activ inactive, MC4R antagonist 5.6 and MC4R ag barr -1.7.
CC(C)Cn1cnc2c(c(-c3ccccc3)c(-c3ccccc3)n2Cc2ccco2)c1=N was read as beta cell repl -3.8, ANO1 block inactive, HTR2A ag -2.9, ANO1 activ inactive, MC4R antagonist 13.3 and MC4R ag barr 5.5.
For COc1ccc(S(=O)(=O)N(C)C)cc1NC(=O)COC(=O)c1nn(C)c(=O)c2ccccc12 the results were beta cell repl -1.5, ANO1 block inactive, HTR2A ag 1.8, ANO1 activ inactive, MC4R antagonist 33.7*, MC4R ag barr 0.6, cAMP nonselect 6.3 and MC4R cAMP antag 13.5.
`CCCCOc1cc(C(=O)NCCN(CC)CC)c2ccccc2n1` gave beta cell repl -3.8, ANO1 block inactive, HTR2A ag -8.9, ANO1 activ inactive, MC4R antagonist 11.2 and MC4R ag barr -0.9.
Screening CC(=O)c1cccc(NC(=S)NC(=O)c2ccccc2Cl)c1 returned beta cell repl -1.4, ANO1 block inactive, HTR2A ag -2.3, ANO1 activ inactive, MC4R antagonist 29.6*, MC4R ag barr -1.1, cAMP nonselect 2.4 and MC4R cAMP antag 6.9.
For O=C(Nc1ccc(Oc2cccc(C(F)(F)F)c2)nc1)c1ccco1 the results were beta cell repl -2.2, ANO1 block inactive, HTR2A ag -0.2, ANO1 activ inactive, MC4R antagonist 6.1 and MC4R ag barr 1.8.
Screening O=C(COC(=O)c1cc(Br)ccc1O)Nc1ccc2c(c1)OCCO2 returned beta cell repl 1.4, ANO1 block inactive, HTR2A ag 7.8, ANO1 activ inactive, MC4R antagonist 6.8 and MC4R ag barr -0.2.
O=C(O)CCn1c(=O)n(CCC(=O)O)c(=O)n(CCC(=O)O)c1=O was read as beta cell repl -0.6, ANO1 block inactive, HTR2A ag -0.7, ANO1 activ inactive, MC4R antagonist 28.6*, MC4R ag barr -3.0, cAMP nonselect -3.2 and MC4R cAMP antag -12.4.
Screening CCOc1ccc(NC(=O)CSc2ccccc2N)cc1 returned beta cell repl 0.5, ANO1 block inactive, HTR2A ag 2.4, ANO1 activ inactive, MC4R antagonist 31.8*, MC4R ag barr 2.8, cAMP nonselect -5.0 and MC4R cAMP antag -12.2.
`COc1ccc(S(=O)(=O)N(C)CC(=O)NCc2ccco2)cc1OC` gave beta cell repl 0.0, ANO1 block inactive, HTR2A ag -1.0, ANO1 activ inactive, MC4R antagonist -4.4 and MC4R ag barr -0.5.
